Source: ChEMBL document CHEMBL1909543, “Synthesis and biological evaluation of thio-benzodiazepines as novel small molecule inhibitors of the p53-MDM2 protein-protein interaction” (Eur J Med Chem, 2011)

What was measured:
[1] = test system: SAOS-2; assay: Antitumor activity against p53 deficient human Saos2 cells after 72 hrs by MTT assay; format: functional, cell-based; conditions: SAOS-2, 72 h
How it was run: (§1)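 Cells seeded at 5-6 × 10⁴ per well and cultured 24 h, then exposed to a range of compound concentrations in triplicate wells; vehicle control 0.1% DMSO. After 72 h, MTT (5 mg/mL solution) added, plate shaken 1 min, then incubated 4 h at 37 °C. Formazan dissolved in DMSO and absorbance read at 570 nm. Drug-free wells served as blanks. IC50 = 50% growth inhibition.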

[2] = target: Tumour suppressor p53/oncoprotein Mdm2 (Homo sapiens, UniProt Q00987); assay: Inhibition of Mdm2-p53 protein interaction preincubated for 1 hr by fluorescence polarization assay
[3] = test system: U2OS; assay: Antitumor activity against human U2OS cells expressing wild type p53 after 72 hrs by MTT assay; format: functional, cell-based; how it was run: as §1
[4] = test system: U2OS; assay: Ratio of nutlin-3a IC50 to compound IC50 for human U2OS cells expressing wild type p53; format: functional

Chain of Tumour suppressor p53/oncoprotein Mdm2 (P04637 whole entry): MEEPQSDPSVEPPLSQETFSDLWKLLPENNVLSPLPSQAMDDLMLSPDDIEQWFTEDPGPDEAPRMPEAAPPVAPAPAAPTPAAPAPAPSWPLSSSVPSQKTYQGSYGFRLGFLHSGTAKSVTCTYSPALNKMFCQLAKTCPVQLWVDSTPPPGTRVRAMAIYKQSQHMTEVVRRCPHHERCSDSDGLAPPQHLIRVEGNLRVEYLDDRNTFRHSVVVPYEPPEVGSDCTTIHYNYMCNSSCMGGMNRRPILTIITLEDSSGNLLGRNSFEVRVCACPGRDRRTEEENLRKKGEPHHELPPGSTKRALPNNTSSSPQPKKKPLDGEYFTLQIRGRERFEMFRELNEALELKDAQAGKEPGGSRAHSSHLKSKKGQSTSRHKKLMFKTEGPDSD
Chain of Tumour suppressor p53/oncoprotein Mdm2 (Q00987 whole entry): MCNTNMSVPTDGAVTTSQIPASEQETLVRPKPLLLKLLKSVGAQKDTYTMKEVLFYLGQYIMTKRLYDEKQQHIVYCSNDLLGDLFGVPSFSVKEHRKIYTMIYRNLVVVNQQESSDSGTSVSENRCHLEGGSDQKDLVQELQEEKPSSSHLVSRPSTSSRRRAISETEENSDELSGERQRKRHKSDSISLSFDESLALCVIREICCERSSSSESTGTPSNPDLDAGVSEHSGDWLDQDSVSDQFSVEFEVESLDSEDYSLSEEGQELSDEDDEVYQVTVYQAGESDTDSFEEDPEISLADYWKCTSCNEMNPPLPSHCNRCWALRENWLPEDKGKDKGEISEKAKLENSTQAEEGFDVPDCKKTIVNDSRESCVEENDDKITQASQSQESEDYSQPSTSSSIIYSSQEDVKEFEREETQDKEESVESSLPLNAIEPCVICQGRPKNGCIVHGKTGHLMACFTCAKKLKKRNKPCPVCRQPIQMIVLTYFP

Structure (SMILES)	IC50 [1] [µM]	Ki [2] [µM]	IC50 [3] [µM]	Ratio IC50 [4]
COC(=O)C(c1ccc(Cl)cc1)N1C(=O)c2ccc(NCc3ccc(Br)cc3)cc2NC(=S)C1c1ccc(Cl)cc1 (configuration not stated)	13.8	> 100	14.7	
COC(=O)C(c1ccc(Cl)cc1)N1C(=O)c2ccccc2NC(=O)C1c1ccc(Cl)cc1 (configuration not stated)	5.58	10.6	13.9	
COC(=O)C(c1ccc(Cl)cc1)N1C(=O)c2ccccc2NC(=S)C1c1ccc(Cl)cc1 (configuration not stated)	6.55	0.52	13.7	
CCCNc1ccc2c(c1)NC(=S)C(c1ccc(Cl)cc1)N(C(C(=O)OC)c1ccc(Cl)cc1)C2=O (configuration not stated)	12.4	1.02	91.2	
COC(=O)C(c1ccc(Cl)cc1)N1C(=O)c2ccc(NCc3ccccc3)cc2NC(=S)C1c1ccc(Cl)cc1 (configuration not stated)	17.8	2.26	> 100	
COC(=O)C(c1ccc(Cl)cc1)N1C(=O)c2ccc(NCc3ccc(Cl)cc3)cc2NC(=S)C1c1ccc(Cl)cc1 (configuration not stated)	13.3	> 100	20.9	
COC(=O)C(c1ccc(Cl)cc1)N1C(=O)c2ccc(NCC(C)(C)C)cc2NC(=S)C1c1ccc(Cl)cc1 (configuration not stated)	2.19	> 100	18	
COC(=O)C(c1ccc(Cl)cc1)N1C(=O)c2ccc(NCC(C)C)cc2NC(=S)C1c1ccc(Cl)cc1 (configuration not stated)	15.7	0.32	> 100	
CCCCCNc1ccc2c(c1)NC(=S)C(c1ccc(Cl)cc1)N(C(C(=O)OC)c1ccc(Cl)cc1)C2=O (configuration not stated)	20.7	15	> 100	
CCCCNc1ccc2c(c1)NC(=S)C(c1ccc(Cl)cc1)N(C(C(=O)OC)c1ccc(Cl)cc1)C2=O (configuration not stated)	27.9	49.6	> 100	
COC(=O)C(c1ccc(Cl)cc1)N1C(=O)c2ccc(NCC3CC3)cc2NC(=S)C1c1ccc(Cl)cc1 (configuration not stated)	19	3.43	> 100	
COC(=O)C(c1ccc(Cl)cc1)N1C(=O)c2ccc(NCc3ccc(C(F)(F)F)cc3)cc2NC(=S)C1c1ccc(Cl)cc1 (configuration not stated)	2.87	5.34	1.06	23
COC(=O)C(c1ccc(Cl)cc1)N1C(=O)c2ccc(NCC3CCCCC3)cc2NC(=S)C1c1ccc(Cl)cc1 (configuration not stated)	72.2	> 100	> 100	
COC(=O)C(c1ccc(Cl)cc1)N1C(=O)c2ccc(NCc3ccc4ccccc4c3)cc2NC(=S)C1c1ccc(Cl)cc1 (configuration not stated)	91.7	> 100	> 100	
COC(=O)C(c1ccc(Cl)cc1)N1C(=O)c2ccc(NCc3ccc(OC)cc3)cc2NC(=S)C1c1ccc(Cl)cc1 (configuration not stated)	88.1	> 100	> 100	
COC(=O)C(c1ccc(Cl)cc1)N1C(=O)c2ccc(NCc3ccsc3)cc2NC(=S)C1c1ccc(Cl)cc1 (configuration not stated)	3.37	> 100	> 100	
COC(=O)C(c1ccc(Cl)cc1)N1C(=O)c2ccc(NCc3ccc(F)cc3)cc2NC(=S)C1c1ccc(Cl)cc1 (configuration not stated)	9.81	1.71	30.6	
COC(=O)C(c1ccc(Cl)cc1)N1C(=O)c2ccc(NCc3ccco3)cc2NC(=S)C1c1ccc(Cl)cc1 (configuration not stated)	11.3	43.1	48.5	
COc1ccc(C2=N[C@@H](c3ccc(Cl)cc3)[C@@H](c3ccc(Cl)cc3)N2C(=O)N2CCNC(=O)C2)c(OC(C)C)c1 [NUTLIN-3]	54.4		24.6	
